Source: PubChem (Johns Hopkins Ion Channel Center)
Sampled rows, rich in hits. Any-hit rate of the full collection: about 3.5%.
MrgX1 agonist – agonists of human MrgX1 receptor. B-score at 10 µM. MrgX1-HEK293 cells, Fluo-4 calcium fluorescence, agonist mode; active compounds read high. Q96LB2. AID 588627. hit rate 0.44% among 310,000;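 active = calcium response B-score plate-corrected fluorescence ratio at least 3 library SD, with starting fluorescence B-score inside 5 SD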
Target sequence (Q96LB2 whole entry, looked up): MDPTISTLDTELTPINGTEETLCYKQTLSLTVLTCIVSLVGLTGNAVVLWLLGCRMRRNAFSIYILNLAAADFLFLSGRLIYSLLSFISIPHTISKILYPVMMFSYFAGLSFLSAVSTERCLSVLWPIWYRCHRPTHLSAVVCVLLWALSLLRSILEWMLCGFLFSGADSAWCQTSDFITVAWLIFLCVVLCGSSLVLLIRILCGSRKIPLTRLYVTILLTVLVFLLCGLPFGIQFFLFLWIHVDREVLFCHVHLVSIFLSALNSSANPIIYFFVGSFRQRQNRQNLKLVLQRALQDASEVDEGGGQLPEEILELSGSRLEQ
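Test system: HEK293 cells stably expressing human MrgX1 receptor; Input: fifteen thousand cells per well; Dosing: compound delivered in addition one of three; Schedule: overnight seeding, then 1 h dark dye loading; Technique: Fluo-4 NW calcium fluorescence; Measure: B-scored fluorescence response ratio; Controls: positive and negative controls per plate.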
RGS4 act – potentiators or activators of RGS4; HEK293 M3R/inducible RGS4, carbachol calcium flux Fluo4; active compounds read low; B-score at 10 µM; hit rate 0.92% among 310,000;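 active = B-score of the integrated calcium signal more than 4 SD below the library mean, with starting fluorescence not abnormally high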;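 note: negative B-score means reduced calcium response which marks RGS4 activation or potentiation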
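Detection: kinetic calcium fluorescence imaging with Fluo4-AM dye, 2 µM / Material: HEK293 cells with stable M3R and inducible RGS4 / Schedule: recording 10 s baseline at 1 Hz, 100 s post-agonist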
MrgX1 antagonist – human MrgX1 receptor antagonism, primary screen; hit rate 1.3% among 310,000; MRGX1-HEK293 calcium flux, Fluo-4, BAM8-22 antagonism; active compounds read low; B-score at 10 µM; AID 588676;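 active = calcium-response B-score plate-corrected more than 3 library SD below zero, starting fluorescence within 5 deviations, no agonist response on first addition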;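 note: peak minus trough fluorescence over baseline after final BAM8-22 challenge near maximal dose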
RGS4 inh – inhibitors of human RGS4; P49798; hit rate 0.45% among 310,000; B-score at 10 µM; AID 463165; HEK293 M3R/RGS4 inducible, Fluo-4 calcium flux; active compounds read high; triggered by carbachol at its EC20;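 active = B-score, a plate-corrected calcium signal, over three deviations above library mean, with baseline fluorescence within five deviations of library mean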;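 note: RGS4 expression induced by doxycycline in cells with stable M3 receptor; B-score is computed from the integrated fluorescence ratio over baseline after carbachol; higher B-score means a larger calcium signal and so more RGS4 inhibition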
Target sequence (P49798 whole entry, looked up): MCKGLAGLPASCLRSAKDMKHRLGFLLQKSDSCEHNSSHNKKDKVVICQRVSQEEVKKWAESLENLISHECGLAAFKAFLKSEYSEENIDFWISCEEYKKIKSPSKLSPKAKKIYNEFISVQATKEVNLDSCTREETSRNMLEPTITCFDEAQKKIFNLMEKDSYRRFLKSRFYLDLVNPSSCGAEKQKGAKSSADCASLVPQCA
MrgX1 PAM – human MrgX1 positive allosteric modulation, primary screen; Q96LB2; MrgX1-HEK293, Fluo-4 calcium flux, FDSS; active compounds read high; B-score at 10 µM; hit rate 0.63% among 310,000; AID 588675;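 active = plate-corrected calcium response at least 3 library SD above typical, normal starting fluorescence, not activating the receptor alone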;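 note: compound read alongside a low EC10 to EC30 dose of BAM8-22 agonist; peak minus trough fluorescence over baseline measured at the second addition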
Each line names hits and unclear results; the compound was inactive in the other large screens.

CC(=O)N1CCN(c2ccc(NC(=O)C(C)Oc3ccc(Cl)cc3Cl)cc2)CC1 (stereo not given)	MrgX1 antagonist -7.1
O=C1/C(=C/c2ccsc2)N2CCC1CC2	none
CCOC(=O)c1ccc(CNCc2ccc(Br)cc2)cc1	none
C=CCNC(=S)NNC(=O)c1ccc([N+](=O)[O-])cc1	MrgX1 antagonist -7.9
CCOC(=O)c1c(CSC(=N)N)n(-c2ccc(C)cc2)c2cc(Br)c(OC(C)=O)cc12	MrgX1 antagonist -7.6
CNC(=S)N1N=C(c2ccc(Br)cc2)CC1c1ccc(Br)cc1 (stereo not given)	none
N=C1/C(=C\c2ccc(OC(=O)c3ccccc3)cc2)C(=O)N=C2SC(N3CCOCC3)=NN12	MrgX1 antagonist -7.87
COc1ccc(NC(=O)/C=C/c2ccccc2)c([N+](=O)[O-])c1	MrgX1 antagonist -7.1
O=[N+]([O-])c1cc(F)c2cccnc2c1O	none
COc1cc2c(cc1NC(=O)C(C)Sc1ccc(C)cc1)oc1ccccc12 (stereo not given)	RGS4 act -7
COc1ccc(-c2cc(C(=O)Nc3ccccc3O)c3ccccc3n2)cc1OC	RGS4 act -7.31
C=CC[C@]12CC=CC(=O)[C@@]1(O)O[C@H](c1ccc(OC)c(OC)c1)[C@H]2C	none
CCOc1ccc(CC(=O)NNC(=O)/C=C/C(=O)O)cc1	none
CCNC(=S)N(CCCO)Cc1cc2cc3c(cc2[nH]c1=O)OCCO3	none
Cc1ccc(C)c(C(=O)COC(=O)CCCC(=O)Nc2cc(C(F)(F)F)ccc2Cl)c1	MrgX1 antagonist -7
COc1ccc(CCNC(=O)c2ccc(CS(=O)Cc3ccc(C)cc3)o2)cc1OC (stereo not given)	none
Cc1nn(-c2ccc(Cl)nn2)c(=O)c2ccccc12	MrgX1 PAM 14
Cc1cccc(C(=O)Nc2scc(-c3ccc(Br)cc3)c2C(=O)O)c1	none
COc1ccc(NC(=O)CN(C)C(=O)CSCc2ccc(C)cc2)cc1	none
CCCCCCCN1C(Nc2ccccc2)=NC[C@@H]1C	none (no result: RGS4 act, RGS4 inh)
Cc1ccc(OCc2cc(C(=O)NC3CCOC3)no2)cc1C (stereo not given)	none
CCN1CCc2c(sc(NC(=O)c3ccc(S(=O)(=O)N(C)c4ccccc4)cc3)c2C(=O)NC)C1	MrgX1 agonist 59, RGS4 act -7.5
Fc1ccccc1COc1ccc(Br)cc1CNCc1ccncc1	RGS4 act -9.6
O=C(CC1C(=O)NCCN1C(=O)Nc1ccccc1)Nc1cc(Cl)ccc1Cl (stereo not given)	none
c1ccc(Cc2noc(CN3CCCN(C4Cc5ccccc5C4)CC3)n2)cc1	RGS4 act -7
N#CC1CC(c2ccc([N+](=O)[O-])cc2)=NN1c1ccc([N+](=O)[O-])cc1 (stereo not given)	MrgX1 antagonist -6.2
Cc1cccc(NC(=S)N(Cc2cccs2)Cc2cc3cc(C)cc(C)c3[nH]c2=O)c1	MrgX1 antagonist -5.4
COc1cc(/C=C/C(=O)O)cc(S(=O)(=O)Nc2cccc(SC)c2)c1OC	MrgX1 antagonist -6.3
COc1ccc(CCNc2ccc(C(CC(N)=O)NC(=O)c3cc(OC)ccc3OC)cc2[N+](=O)[O-])cc1 (stereo not given)	MrgX1 antagonist -5
O=C1CSC(c2cccc([N+](=O)[O-])c2)N1c1ccc(O)cc1 (stereo not given)	none
O=C(Nc1cccnc1)c1ccc(NS(=O)(=O)c2cccc([N+](=O)[O-])c2)cc1	MrgX1 PAM 14
O=C(CCCCCNc1nc(=S)[nH]c2ccccc12)NCCc1ccc(Cl)cc1	MrgX1 PAM 9.7
Cc1ccc(C(C)C)c(OCCNC(=O)c2cncc(Br)c2)c1	none
CN1CCN(C2=Nc3cc(Cl)ccc3Nc3ccccc32)CC1	RGS4 act -7.5
COC(=O)CC1=C(C(=O)OC)C(c2ccncc2)C(C#N)=C(N)O1 (stereo not given)	none
Cc1nn(C(=O)CCCn2cc([N+](=O)[O-])cn2)c(C)c1Cl	none
Oc1c(Cl)cc(Cl)cc1CNc1nc2ccccc2[nH]1	none
O=C(c1ccc([N+](=O)[O-])cc1)N1CCSC1c1cccc(Cl)c1 (stereo not given)	RGS4 act -7.5
N#C/C(=C\c1cccnc1)c1nc2c(s1)CCCC2	MrgX1 antagonist -5.5
CCNc1ccc(C(=O)OCC)cc1NC(=O)c1cccc(N(C)C)c1	none
Cc1c(C(=O)NCc2cccnc2)oc2ccc(S(=O)(=O)N3CCC4(CC3)OCCO4)cc12	none
Cc1cccc(C)c1OCc1cc(C(=O)N2CCC(C3CCCCC3)C2)no1 (stereo not given)	RGS4 act -7.6
COc1ccc(C(=O)Nc2cc(=O)n(C)c(=O)n2C)cc1OC	none
Cc1cc(C)nc(/N=C(\N)Nc2ccc([N+](=O)[O-])cc2)n1	none
O=C(Nc1ccccc1C(=O)NC(Cc1ccc(O)cc1)C(=O)O)c1ccccc1 (stereo not given)	none
NC(=O)SCC(=O)Nc1ccc(Cl)c(Cl)c1	none (no result: RGS4 act, RGS4 inh)
O=C(c1cc(COc2ccc(F)cc2Cl)on1)N1CCC(c2ccncc2)CC1	none
COc1ccc(C(=O)/C=C/c2cc(OC)c(O)c(OC)c2)c(F)c1	MrgX1 agonist 30
Cc1ccc(C(=O)Nc2nnc(S(=O)(=O)N3CCC(C)CC3)s2)cc1	MrgX1 antagonist -6.4
CC1CCC(C(C)C)C(OC(=O)Cn2c(-c3ccc(F)cc3)[n+](C)c3ccccc32)C1 (stereo not given)	MrgX1 antagonist -5.79 (no result: RGS4 act, RGS4 inh)
CN(C)C(/C=C/Nc1ccc(C#N)cc1)=C(C#N)C#N	MrgX1 antagonist -5.2
COc1cc(CNCc2cccs2)ccc1OCc1ccccc1	RGS4 act -7.1
Cc1nn(CC(=O)NCc2ccccc2)c(C)c1[N+](=O)[O-]	none
CCOc1cc(/C=C2\SC(=S)N(NS(=O)(=O)c3ccc(C)cc3)C2=O)ccc1O	MrgX1 agonist 52
CCc1cc2c(Nc3ccc(O)cc3)nc(C)nc2s1	none
O=C(NN1C(=O)c2ccc(-c3ccc4c(c3)C(=O)N(NC(=O)c3cccnc3)C4=O)cc2C1=O)c1cccnc1	none
O=C(NCc1ccccc1)C(c1c(F)cccc1Cl)N(C(=O)c1csnn1)C1CC1 (stereo not given)	none
O=C1C(Cl)=C(Nc2ccc3cn[nH]c3c2)C(=O)c2ccccc21	MrgX1 antagonist -9.6
O=C(c1ccc([N+](=O)[O-])cc1)N1CCSC1c1ccccc1 (stereo not given)	none
COc1cccc(N2C(=O)CC(NNc3nc4ccccc4s3)C2=O)c1 (stereo not given)	MrgX1 agonist 30
CCCc1cc(-c2[nH]ncc2-c2ccc3c(c2)OCCCO3)c(O)cc1O	RGS4 act -7.9
COc1ccc(NC(=O)COC(=O)C2CC(=O)N(c3ccc(C)cc3)C2)cc1 (stereo not given)	none
N#CC1=C(N)SC(N)=C(C#N)C1CCc1ccccc1	MrgX1 antagonist -5.14
